Test: Toxicity liver stage against HepG2, at 10uM
Format: cell-based
Set-up: test concentration 10 uM, cell line HepG2-A16-CD81EGFP
Conditions: human, HepG2-A16-CD81EGFP cells; read-out: INHIBITION
Outline: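 Uninfected HepG2-A16-CD81EGFP cells, 3 × 10^3 per well, 1536-well, plated on prespotted compound at 10 μM final, parasite-free screening media added to match infected plates; puromycin 10 μM positive, DMSO 0.5% negative; run in parallel with 48 h PbLuc assay at 37 °C, 5% CO2; viability by CellTiter-Glo luminescence, normalized to controls.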

| SMILES | cytotoxicity at 10 µM [%] |
| --- | --- |
| FC(F)(F)Oc1ccc(-c2noc([C@@H]3Cc4nc[nH]c4CN3)n2)cc1 | -7.47 |
| Cn1ccc2c(ccn2CC(=O)Nc2ccc(Br)cc2)c1=O | 10.4 |
| COC(=O)N1CC2=CC(C)(C)COc3ccc(OC)c(c32)C1 | 5 |
| CC(=O)N1CCN(C(=O)c2ccc3ccn(C)c3c2)CC1 | -0.173 |
| N#Cc1ccc2c(c1)CN(C(=O)c1nc[nH]n1)C2c1cnco1 (stereo not given) | -2.6 |
| CCN1CC2(CC1=O)CN(C(=O)COC)CCN(S(C)(=O)=O)C2 (stereo not given) | 0.165 |
| CCN(CC)[C@@H]1CN(Cc2ccc(C)o2)[C@@H]2CCCO[C@H]12 | -148 |
| c1cnn([C@@H]2CN(Cc3nccs3)[C@@H]3CCCO[C@@H]32)c1 | 9.07 |
| COCCN1C=NC2(CCC(C(=O)Nc3ccc(C)cc3)CC2)C1=O (stereo not given) | 15.1 |
| O=C(c1ccco1)N1CCC2(CC1)C(=O)Nc1ccccc12 | -144 |
| CSC1=Nc2c(cnn2-c2ccc(Cl)cc2)C2=NCCCN12 | 7.41 |
| Cc1ccc(N2CCCc3sc(C(=O)NCc4cccnc4)nc32)nn1 | -2.96 |
| COc1ccc(C2=Nn3c(CN)nnc3-c3ccccc3C2)cc1 | 8.55 |
| CCc1nc(NCCCn2cccn2)c2c(n1)c(C)nn2CC | 6.36 |
| CC(=O)N1CCCC1c1cccc(NCc2ccccc2F)n1 (stereo not given) | -13.8 |
| CN(C)Cc1ccnc(C2CCCN2Cc2ccc(F)cn2)n1 (stereo not given) | -17.7 |
| CO[C@H]1CN(C(=O)c2ccc3oc(C)cc3c2)C[C@@]12CCCO2 | -6.14 |
| CC(C)(N)C(=O)N1CCC(c2nccnc2Oc2ccccc2F)CC1 | -13.9 |
| c1cnc(-c2cnc(N3CCSCC3)nc2C2CC2)cn1 | 17.3 |
| CC(=O)Nc1nc(C2CCN(CC(N)=O)CC2)cs1 | -2.76 |
| CCS(=O)(=O)CC(=O)Nc1ccccc1N1CCc2ccccc21 | 9.26 |
| c1ccc2c(NC3CCc4ncnn4C3)ncnc2c1 (stereo not given) | 7.21 |

| SMILES | cytotoxicity at 10 µM [%] |
| --- | --- |
| COCCN1CCN(Cc2coc(-c3ccccc3Cl)n2)CC1 | -1.67 |
| CC(O)CN(C)S(=O)(=O)c1ccc(C#N)cc1F (stereo not given) | -6.67 |
| COCC(C)N(C)C(=O)CCc1c(C)nc2c(C#N)cnn2c1C (stereo not given) | -43.3 |
| CCNC(=O)N1CCC(=Cc2ccccc2)CC1 | 3.87 |
| O=C(Nc1ccc(OC(F)F)cc1)N1CCC(c2nnc[nH]2)CC1 | 7.25 |
| CC(C)N(C)C(=O)C1CCN(Cc2cnc3ccccn23)CC1 | 27.5 |
| COc1ccc(S(=O)(=O)C(F)(F)F)cc1NC(=O)CSC | 10.9 |
| CCOCCCNC(=O)CCSCc1csc(C)n1 | -3.57 |
| CCc1ccc(C2CCCN2C(=O)CNC(=O)CCC(C)C)o1 (stereo not given) | -10.2 |
| O=C(CN1CCS(=O)(=O)CC1)NC1CCCOc2ccccc21 (stereo not given) | 4.81 |
| COc1ccc(C(=O)CCC(=O)NCc2c(C)noc2C)cc1F | 2.43 |
| Cc1nn(CN(Cc2ccsc2)C2CC2)c(=O)c2noc(C)c12 | -1.54 |
| O=C(NCCN1CCOCC1)c1cnc(Cc2ccc(F)cc2)s1 | 16.7 |
| CCC(CNC(=O)c1ccc(F)cc1F)N1CCc2ccccc2C1 (stereo not given) | 10.9 |
| COc1ccccc1OCC(=O)NS(=O)(=O)c1ccc(F)cc1F | 8.68 |
| CCC(CC)c1cc(CNC(=O)N2CCCC(C(=O)NC)C2)on1 (stereo not given) | -18.6 |
| CCNC(=O)CNC(=O)Nc1cccc(Cl)c1SC(F)F | -1.76 |
| OCC1CCCN1c1cc(NCCc2ccccn2)ncn1 (stereo not given) | -0.813 |
| Cc1cc(N2CCCC2c2nnc3n2CCCCC3)nc(N)n1 (stereo not given) | -10.1 |
| Cc1cccc(C(C)(C)NC(=O)CS(=O)(=O)CC(C)C)c1 | 0.927 |
| CCOc1ccc(C(F)(F)F)cc1NCc1cc(C)on1 | -49.3 |
| Cn1[nH]c(C2CCC2)c(-c2ccc3c(c2)OCO3)c1=N | -42.3 |

| SMILES | cytotoxicity at 10 µM [%] |
| --- | --- |
| O=C(Cn1cnnn1)NCC1(O)CCCc2ccccc21 (stereo not given) | -42.3 |
| CC(C)COC1CCN(C(=O)c2ccc(C(F)(F)F)[nH]c2=O)CC1 | 0.0436 |
| FC(F)(F)COCCN1CCc2cncnc2C1 | -2.67 |
| CCC(C)(CC(=O)O)NC(=O)Cc1ccccc1F (stereo not given) | -1.28 |
| COCC(=O)Nc1ccnn1-c1ccc(Cl)cc1 | 2.18 |
| COC(=O)c1ccc(CN(C)C(=O)c2cnsn2)cc1 | 9.59 |
| COCC(=O)NCCC(=O)N1CCN(S(=O)(=O)c2cccc(Br)c2)CC1 | -40.4 |
| CN(CC(=O)N1CCCC1)Cc1nc2c(cnn2C)c(=O)[nH]1 | -1.38 |
| O=C(CC1CC1)N[C@@H]1CN(C(=O)c2ccsc2)C[C@@H]2CCCO[C@@H]21 | -109 |
| COCC(=O)N1C[C@H](N(C)Cc2cncnc2)[C@H]2OCCC[C@H]21 | -99.2 |
| CC(=O)N1CCC2(CCN(C(=O)c3cccc(C(F)(F)F)c3)CC2)C1 | -71.5 |
| Cc1ccnc(N2CCC(C(N)=O)CC2)n1 | -18.3 |
| CC(C)CC(=O)N1CC(=O)c2sc(Nc3ccc(F)cc3F)nc2C1 | -2.89 |
| Cc1csc2ncc(-c3ccnc(N4CCC[C@H](C(N)=O)C4)n3)c(=O)n12 | -13.3 |
| CC(C)[C@@H]1CN(C2CCN(Cc3ccccc3)CC2)C[C@H]1NS(C)(=O)=O | -10.7 |
| CSCCc1c(-c2ccccc2)ncn1CCNc1cccnc1 | 5.29 |
| Cc1c(CN2C[C@H](O)[C@@H](N3CCOCC3)C2)[nH]c2ccc(F)cc12 | 5.86 |
| CCc1nc(NC(=O)N(C)Cc2ccoc2)nn1C | 0.79 |
| Cc1ccc(-c2cc(C(=O)NCCCc3csc(N)n3)[nH]n2)o1 | 79.5 |
| C[C@@H]1CN(Cc2cc(C3CCCCC3)no2)CC[C@@]1(O)C1CC1 | 0.957 |
| c1ccc(COCCN2CCc3[nH]cnc3C2c2ccco2)cc1 (stereo not given) | -2.01 |
| CCN(CCn1cccn1)C(=O)CN1C(=O)OC[C@@H]1C(C)C | 1.97 |

| SMILES | cytotoxicity at 10 µM [%] |
| --- | --- |
| COc1cc(C)ccc1OCc1nc(C(=O)N2CCCNC(=O)C2)co1 | -44.5 |
| Cc1ccc(Cl)cc1-n1nnnc1C1(N2CCCC2)CCCCC1 | 18.9 |
| CCOc1ccc(C(=O)CCC(=O)N(C)Cc2nc(C)c[nH]2)cc1C | -5.45 |
| CC(O)C1CCN(Cc2cnc3c(-c4ccccc4)cnn3c2)CC1 (stereo not given) | -0.537 |
| Fc1ccc(C2(CNCCc3cccs3)CCOC2)cc1 (stereo not given) | -149 |
| O=C(O)COc1ccc(Cl)cc1CN1CCC2(CCOCC2)CC1 | -6.55 |
| CCC[C@@H]1CN(Cc2cc(C#N)n(C)c2C)C[C@H]1NS(C)(=O)=O | -132 |
| CC(=O)N1CCc2c(nc(N(C)C)nc2NCCc2cccs2)C1 | -54 |
| Cc1cc(C(=O)N(C)CCCn2cccn2)nc(N)n1 | -7.04 |
| Cc1nnc(CN2C[C@H](NC(=O)CC3CCCC3)[C@@H](C3CC3)C2)s1 | -42.4 |
| CCCOCCN1CCC2(CC1)CC(=O)N(Cc1cc(F)cc(F)c1)C2 | 2.71 |
| Cc1cc(CN(C)C(=O)CN2CC3(CCNCC3)OC2=O)n(C)n1 | 9.81 |
| COc1ccc2[nH]c(=O)c(CN(C)CCN3CCCC3)cc2c1 | 1.97 |
| COc1cccc(SCC(=O)N2CCC(N3CCCC(O)C3)CC2)c1 (stereo not given) | -18.7 |
| CN(c1ccc(Cl)c(C(=O)NCCCN2CCOCC2)c1)S(C)(=O)=O | 1.05 |
| CCN1CCC(CC(=O)N2CCc3sc(C(=O)N(C)C)cc3C2)CC1 | -21.1 |
| COc1ncccc1C(=O)N1CCCC1c1nc(-c2ccccc2)no1 (stereo not given) | 1.75 |
| CS(=O)(=O)N1CCC(Oc2ccc(C(=O)N3CCSCC3)cc2Cl)CC1 | 16.2 |
| COc1ccc(CNc2cnn(CC(F)F)c2)cc1 | -7.47 |
| CCc1cccc(N2CCC(NC(=O)C3CCC3)CC2)c1 | 3.6 |
| COc1ccc(OCCCNCCn2cccn2)cc1 | -20 |
| CCc1n[nH]c(C2CN(Cc3nc(C4CC4)no3)CCO2)n1 (stereo not given) | -10.8 |

| SMILES | cytotoxicity at 10 µM [%] |
| --- | --- |
| Cc1cc(C)n(CCC(=O)N2CCCC(n3cncn3)C2)n1 (stereo not given) | -5.05 |
| Cc1cc(NC(=O)CN2CCn3c(nnc3C(C)C)C2)no1 | -1.11 |
| CN(Cc1ccsc1)C(=O)CN1CCCC1Cn1cccn1 (stereo not given) | -3.78 |
| CNC(=O)N1CCC2(CC1)c1ncc(-c3cccc(F)c3)n1CCN2C | 7.97 |
| Cn1cc(-c2cnc3n2CCC32CCN(S(=O)(=O)C3CC3)CC2)cn1 | -139 |
| CCOC(=O)[C@]12CCCN(Cc3cccs3)C[C@H]1CN(C(C)C)C2 | 12.2 |
| O=C1CC[C@@H]2[C@@H](CCN2C(=O)c2ccsc2)N1Cc1ccncc1 | -71.5 |
| CC(=O)c1ccc(NC(=O)c2ccc3c(c2)C2(CCCCC2)CN3)cc1 | -108 |
| O=C(N1CCCC1)N1C[C@H]2CCC[C@@]2(COCc2ccccn2)C1 | -106 |
| Cc1ccc(CN2CCCC3(CCCN3S(C)(=O)=O)C2)s1 (stereo not given) | -97.9 |
| CCn1cc2c(n1)CN(Cc1ccc(C)o1)CC2COCC1CC1 (stereo not given) | -80.7 |
| Cc1cc(-c2cnc(N3CCCC(C)C3)nc2-c2cccnc2C)on1 (stereo not given) | 7.85 |
| O=C(c1cscn1)N1CCCC2(CCN2Cc2cccc(F)c2)C1 (stereo not given) | -112 |
| c1cncc(CN2CCCn3nnc(COCC4CC4)c3C2)c1 | -110 |
| COCc1n[nH]c2c1CN(Cc1cccs1)C2 | 3.3 |
| Cn1cncc1CN1C[C@@H]2OCCN(c3ncccn3)[C@@H]2C1 | -67 |
| CC(C)CN1C(=O)C[C@@H]2[C@@H]1CCN2Cc1cccc(C#N)c1 | -66.4 |
| CCOCC1CN(c2ccc(C)nn2)Cc2nn(CC)cc21 (stereo not given) | 11.5 |
| CCOCc1nn(CC2CC2)c2c1CN(Cc1cccs1)CC2 | -108 |
| c1csc(CN2CCOCC3(CCN(C4CCOCC4)C3)C2)n1 (stereo not given) | 0.487 |
| O=c1[nH][nH]c2cn(-c3ccccc3)c(=O)n12 | 4.6 |
| Cc1cc(CN2C[C@@H]3CC[C@H]2CN(C2Cc4ccccc4C2)C3)on1 | 1.58 |

Reference: ChEMBL document CHEMBL4513216, “Probing the Open Global Health Chemical Diversity Library for Multistage-Active Starting Points for Next-Generation Antimalarials” (ACS Infect Dis, 2020)
